Measured values pooled from the literature.
Each line is one published result; the experiments were not run side by side.
Target: Glycogen synthase kinase-3 alpha (GSK3A, Homo sapiens, UniProt P49840)

COc1ccc2c(O[C@@H]3C[C@H]4C(=O)N[C@]5(C(=O)O)CC5/C=C\CCCCC[C@H](NC(=O)OC5CCCC5)C(=O)N4C3)cc(-c3csc(NC(=O)C(C)C)n3)nc2c1C (some centres unmarked)  remaining binding (cell-free assay; competition with immobilised ligand; 1 µM): 100%
O=C(Nc1c[nH]nc1C(=O)NC1CCNCC1)c1cc(F)cc(F)c1  remaining binding (binding; competition with immobilised ligand; 1 µM): 14%
Cn1nc(C(=O)NCc2ccc(C(=O)O)cc2)cc1-c1ccc2[nH]ccc2c1  remaining binding (cell-free assay; competition with immobilised ligand; 0.1 µM): 61%
c1cncc(-c2cccc(Nc3nccc(NC4CCCCC4)n3)c2)c1  remaining binding (binding; competition with immobilised ligand; 10 µM): 65%
C[C@@H]1CCN(c2nccc(-c3cnn4ncccc34)n2)C1  remaining binding (binding; 1 µM): 80%
COCCOc1nc(-c2ccc(Cl)nc2)nc2c1CN(C(=O)c1ncn3ccccc13)CC2  remaining binding (cell-free assay; competition with immobilised ligand; 0.1 µM): 100%
COc1ccnn2ncc(-c3ccnc(N(C)C)n3)c12  remaining binding (binding; 1 µM): 96%
CN(C)C(=O)Cn1cc(-c2nc([C@@](C)(c3ccc(-c4cnc(N)nc4)cc3)C3CC3)no2)cn1  remaining binding (cell-free assay; competition with immobilised ligand; 1 µM): 100%
O=C(c1ccc(Nc2ncc(Cl)c(-c3cc4ccccc4s3)n2)cc1)N1CCC(N2CCCC2)CC1  remaining binding (binding; competition with immobilised ligand; 1 µM): 11%
F[C@@H]1CCN(c2nccc(-c3cnn4ncccc34)n2)C1  remaining binding (binding; 1 µM): 100%
O=C(Nc1cccnn1)N1CCC(=Cc2cccc(Oc3ccc(C(F)(F)F)cn3)c2)CC1  remaining binding (cell-free assay; competition with immobilised ligand; 1 µM): 100%
CNC(=O)[C@@H]1CC[C@@H](n2c(-c3ccc4cnccc4c3)nc3ccc(C(=O)NCc4cccc(C(N)=O)c4)cc32)C1  remaining binding (binding; competition with immobilised ligand; 1 µM): 85%
O=C(NCCCN1CCOCC1)c1ccc(Nc2nccc(-c3cc4ccccc4s3)n2)cc1  remaining binding (binding; competition with immobilised ligand; 1 µM): 92%
CN(C)c1ncc(F)c(-c2cnn3ncccc23)n1  remaining binding (binding; 1 µM): 82%
CCN1CCN(Cc2ccc(C(=O)Nc3ccc(C)c(Oc4ccc5c(c4)CC(=O)N5)c3)cc2C(F)(F)F)CC1  remaining binding (binding; competition with immobilised ligand; 1 µM): 100%
Cc1cnc(Nc2ccc(C(=O)N3CCC(N4CCCC4)CC3)cc2)nc1-c1cc2ccccc2s1  remaining binding (binding; competition with immobilised ligand; 1 µM): 43%
N[C@@H]1CCN(c2nccc(-c3cnn4ncccc34)n2)C1  remaining binding (binding; 1 µM): 100%
COc1cnc(Nc2cccc(S(N)(=O)=O)c2)nc1N1CCN(c2ccccc2)CC1  remaining binding (binding; competition with immobilised ligand; 1 µM): 99%
C=CC(=O)N1CCC(C(=O)NCC(=O)N2CCN(c3nc(-c4cnc(N)nc4C(F)F)nc(N4CCOCC4)n3)CC2)CC1  remaining binding (binding; competition with immobilised ligand; 1 µM): 92%
COc1ccc2c(c1)O[C@@H](c1ccc(OC)c(OC)c1)C[C@H]2NC(=O)C1(c2ccc3c(c2)OC(F)(F)O3)CC1  remaining binding (cell-free assay; competition with immobilised ligand; 1 µM): 100%
